Reference: ChEMBL document CHEMBL4689842, “EUbOPEN Chemogenomics Library wave 1” (2021)

Test system: Fibroblast
Test: Multiplex assay against human fibroblast
Format: toxicity, cell-based
Procedure, shortened: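 At seeding, live cells were stained with Hoechst33342, BioTracker Green Microtubule Cytoskeleton Dye, MitoTracker Red and Annexin V Alexa Fluor 680. After compound addition they were imaged on a CQ1 microscope at 37°C and 5% CO2, and CellPathfinder machine-learning gating sorted them into Hoechst high-intensity objects or normal cells, with normal cells further split into healthy, pyknosed or fragmented nuclei and pyknosed cells into mitotic or apoptotic. Tubulin, mitochondrial-mass and membrane-permeability phenotypes are given as per cents of cells with healthy nuclei.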

[1] = 12 h, 1 µM, compound concentration 1 uM, replicate 1
[2] = 12 h, 1 µM, compound concentration 1 uM, replicate 2
[3] = 12 h, 10 µM, compound concentration 10 uM, replicate 1
[4] = 12 h, 10 µM, compound concentration 10 uM, replicate 2
[5] = 24 h, 1 µM, compound concentration 1 uM, replicate 1
[6] = 24 h, 1 µM, compound concentration 1 uM, replicate 2
[7] = 24 h, 10 µM, compound concentration 10 uM, replicate 1
[8] = 24 h, 10 µM, compound concentration 10 uM, replicate 2
[9] = 48 h, 1 µM, compound concentration 1 uM, replicate 1
[10] = 48 h, 1 µM, compound concentration 1 uM, replicate 2
[11] = 48 h, 10 µM, compound concentration 10 uM, replicate 1
[12] = 48 h, 10 µM, compound concentration 10 uM, replicate 2

Compound: O=C1NCN(c2ccccc2)C12CCN(CCCOc1ccc(F)cc1)CC2 [SPIRAMIDE]
- Population Apoptotic (%) [1]: 75%
- Population Fragmented Nuclei (%) [1]: 40%
- Population Healthy Nuclei (%) [1]: 31%
- Population Hoechst High Intensity Objects (%) [1]: 15%
- Population Membrane Permeable-Phenotype (%) [1]: 22%
- Population Mitochondria Different-Phenotype (%) [1]: 11%
- Population Mitotic Cells (%) [1]: 24%
- Population Normal (%) [1]: 84%
- Population Pyknosed Nuclei (%) [1]: 28%
- Population Tubulin-Different-Phenotype (%) [1]: 33%
- Total Cell Count [1]: 136
- Population Apoptotic (%) [2]: 0%
- Population Fragmented Nuclei (%) [2]: 10%
- Population Healthy Nuclei (%) [2]: 88%
- Population Hoechst High Intensity Objects (%) [2]: 7%
- Population Membrane Permeable-Phenotype (%) [2]: 0%
- Population Mitochondria Different-Phenotype (%) [2]: 10%
- Population Mitotic Cells (%) [2]: 100%
- Population Normal (%) [2]: 92%
- Population Pyknosed Nuclei (%) [2]: 1%
- Population Tubulin-Different-Phenotype (%) [2]: 6%
- Total Cell Count [2]: 74
- Population Apoptotic (%) [3]: 66%
- Population Fragmented Nuclei (%) [3]: 25%
- Population Healthy Nuclei (%) [3]: 44%
- Population Hoechst High Intensity Objects (%) [3]: 13%
- Population Membrane Permeable-Phenotype (%) [3]: 6%
- Population Mitochondria Different-Phenotype (%) [3]: 54%
- Population Mitotic Cells (%) [3]: 33%
- Population Normal (%) [3]: 86%
- Population Pyknosed Nuclei (%) [3]: 30%
- Population Tubulin-Different-Phenotype (%) [3]: 82%
- Total Cell Count [3]: 162
- Population Apoptotic (%) [4]: 50%
- Population Fragmented Nuclei (%) [4]: 3%
- Population Healthy Nuclei (%) [4]: 88%
- Population Hoechst High Intensity Objects (%) [4]: 8%
- Population Membrane Permeable-Phenotype (%) [4]: 2%
- Population Mitochondria Different-Phenotype (%) [4]: 27%
- Population Mitotic Cells (%) [4]: 50%
- Population Normal (%) [4]: 91%
- Population Pyknosed Nuclei (%) [4]: 7%
- Population Tubulin-Different-Phenotype (%) [4]: 12%
- Total Cell Count [4]: 91
- Population Apoptotic (%) [5]: 57%
- Population Fragmented Nuclei (%) [5]: 31%
- Population Healthy Nuclei (%) [5]: 45%
- Population Hoechst High Intensity Objects (%) [5]: 13%
- Population Membrane Permeable-Phenotype (%) [5]: 25%
- Population Mitochondria Different-Phenotype (%) [5]: 5%
- Population Mitotic Cells (%) [5]: 42%
- Population Normal (%) [5]: 86%
- Population Pyknosed Nuclei (%) [5]: 22%
- Population Tubulin-Different-Phenotype (%) [5]: 44%
- Total Cell Count [5]: 132
- Population Apoptotic (%) [6]: 0%
- Population Fragmented Nuclei (%) [6]: 7%
- Population Healthy Nuclei (%) [6]: 89%
- Population Hoechst High Intensity Objects (%) [6]: 6%
- Population Membrane Permeable-Phenotype (%) [6]: 2%
- Population Mitochondria Different-Phenotype (%) [6]: 7%
- Population Mitotic Cells (%) [6]: 100%
- Population Normal (%) [6]: 93%
- Population Pyknosed Nuclei (%) [6]: 3%
- Population Tubulin-Different-Phenotype (%) [6]: 7%
- Total Cell Count [6]: 76
- Population Apoptotic (%) [7]: 70%
- Population Fragmented Nuclei (%) [7]: 20%
- Population Healthy Nuclei (%) [7]: 60%
- Population Hoechst High Intensity Objects (%) [7]: 16%
- Population Membrane Permeable-Phenotype (%) [7]: 10%
- Population Mitochondria Different-Phenotype (%) [7]: 44%
- Population Mitotic Cells (%) [7]: 29%
- Population Normal (%) [7]: 83%
- Population Pyknosed Nuclei (%) [7]: 18%
- Population Tubulin-Different-Phenotype (%) [7]: 85%
- Total Cell Count [7]: 177
- Population Apoptotic (%) [8]: 27%
- Population Fragmented Nuclei (%) [8]: 3%
- Population Healthy Nuclei (%) [8]: 78%
- Population Hoechst High Intensity Objects (%) [8]: 6%
- Population Membrane Permeable-Phenotype (%) [8]: 2%
- Population Mitochondria Different-Phenotype (%) [8]: 21%
- Population Mitotic Cells (%) [8]: 72%
- Population Normal (%) [8]: 93%
- Population Tubulin-Different-Phenotype (%) [8]: 10%
- Total Cell Count [8]: 118
- Population Apoptotic (%) [9]: 60%
- Population Fragmented Nuclei (%) [9]: 36%
- Population Healthy Nuclei (%) [9]: 45%
- Population Hoechst High Intensity Objects (%) [9]: 14%
- Population Membrane Permeable-Phenotype (%) [9]: 32%
- Population Mitochondria Different-Phenotype (%) [9]: 5%
- Population Mitotic Cells (%) [9]: 40%
- Population Normal (%) [9]: 85%
- Population Pyknosed Nuclei (%) [9]: 17%
- Population Tubulin-Different-Phenotype (%) [9]: 34%
- Total Cell Count [9]: 133
- Population Apoptotic (%) [10]: 0%
- Population Fragmented Nuclei (%) [10]: 15%
- Population Healthy Nuclei (%) [10]: 83%
- Population Hoechst High Intensity Objects (%) [10]: 5%
- Population Membrane Permeable-Phenotype (%) [10]: 13%
- Population Mitochondria Different-Phenotype (%) [10]: 0%
- Population Mitotic Cells (%) [10]: 100%
- Population Normal (%) [10]: 94%
- Population Pyknosed Nuclei (%) [10]: 0%
- Population Tubulin-Different-Phenotype (%) [10]: 36%
- Total Cell Count [10]: 137
- Population Apoptotic (%) [11]: 69%
- Population Fragmented Nuclei (%) [11]: 31%
- Population Healthy Nuclei (%) [11]: 59%
- Population Hoechst High Intensity Objects (%) [11]: 22%
- Population Membrane Permeable-Phenotype (%) [11]: 3%
- Population Mitochondria Different-Phenotype (%) [11]: 47%
- Population Mitotic Cells (%) [11]: 30%
- Population Normal (%) [11]: 77%
- Population Pyknosed Nuclei (%) [11]: 9%
- Population Tubulin-Different-Phenotype (%) [11]: 80%
- Total Cell Count [11]: 186
- Population Apoptotic (%) [12]: 50%
- Population Healthy Nuclei (%) [12]: 64%
- Population Hoechst High Intensity Objects (%) [12]: 9%
- Population Membrane Permeable-Phenotype (%) [12]: 8%
- Population Mitochondria Different-Phenotype (%) [12]: 2%
- Population Mitotic Cells (%) [12]: 50%
- Population Normal (%) [12]: 90%
- Population Pyknosed Nuclei (%) [12]: 3%
- Population Tubulin-Different-Phenotype (%) [12]: 29%
- Total Cell Count [12]: 123
